Calls of active or inactive are those of the source. The rule behind the calls is not given here.
Columns and labels:
[1] = target: Non-receptor tyrosine-protein kinase TYK2 (Homo sapiens, UniProt P29597); assay: Inhibition of TYK2 in human whole blood assessed as decrease in IFNalpha-induced STAT5 phosphorylation preincubated for 1 hr followed by stimulation with IFN-alpha for 15 mins by fluorescence analysis; format: tissue-based
Method in brief: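 Human whole blood stimulated with IFNα; STAT5 phosphorylation was read in cells by staining and flow cytometry. IC50 from dose–response; mean of at least three experiments.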

[2] = target: JAK1/TYK2 (Homo sapiens, UniProt P23458+P29597); assay: Inhibition of JAK1/TYK2 in human Kit225 T cells assessed as inhibition of STAT phosphorylation by luciferase reporter assay; format: cell-based
JAK1/TYK2, sequence (P23458 whole entry): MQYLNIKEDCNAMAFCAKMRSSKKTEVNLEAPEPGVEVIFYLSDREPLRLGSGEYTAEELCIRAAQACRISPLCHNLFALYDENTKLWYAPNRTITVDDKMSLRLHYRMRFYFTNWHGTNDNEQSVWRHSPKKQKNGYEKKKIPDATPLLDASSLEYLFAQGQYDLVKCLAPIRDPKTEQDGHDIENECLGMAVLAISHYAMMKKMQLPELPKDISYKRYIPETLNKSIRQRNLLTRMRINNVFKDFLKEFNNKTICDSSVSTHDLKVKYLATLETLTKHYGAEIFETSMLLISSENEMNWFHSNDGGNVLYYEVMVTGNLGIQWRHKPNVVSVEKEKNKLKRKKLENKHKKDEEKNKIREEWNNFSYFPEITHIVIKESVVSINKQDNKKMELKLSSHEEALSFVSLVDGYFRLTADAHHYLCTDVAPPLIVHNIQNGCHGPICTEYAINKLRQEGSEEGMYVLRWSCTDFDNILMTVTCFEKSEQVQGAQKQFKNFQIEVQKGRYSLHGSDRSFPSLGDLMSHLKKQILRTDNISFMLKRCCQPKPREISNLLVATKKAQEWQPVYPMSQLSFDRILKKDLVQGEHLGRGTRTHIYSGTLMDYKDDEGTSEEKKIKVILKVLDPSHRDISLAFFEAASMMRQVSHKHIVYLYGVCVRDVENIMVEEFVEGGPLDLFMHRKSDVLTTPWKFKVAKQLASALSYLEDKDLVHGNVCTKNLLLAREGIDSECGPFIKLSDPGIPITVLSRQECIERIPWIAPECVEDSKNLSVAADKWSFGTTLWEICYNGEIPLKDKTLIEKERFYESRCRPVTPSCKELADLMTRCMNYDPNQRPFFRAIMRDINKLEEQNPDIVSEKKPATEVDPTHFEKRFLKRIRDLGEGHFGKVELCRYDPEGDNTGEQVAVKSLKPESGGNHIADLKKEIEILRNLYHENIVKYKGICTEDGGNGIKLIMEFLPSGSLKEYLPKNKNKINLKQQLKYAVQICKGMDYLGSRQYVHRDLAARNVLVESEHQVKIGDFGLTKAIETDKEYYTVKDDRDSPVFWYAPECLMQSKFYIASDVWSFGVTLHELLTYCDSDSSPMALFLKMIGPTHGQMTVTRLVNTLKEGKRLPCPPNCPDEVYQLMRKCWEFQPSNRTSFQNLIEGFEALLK
JAK1/TYK2, sequence (P29597 whole entry): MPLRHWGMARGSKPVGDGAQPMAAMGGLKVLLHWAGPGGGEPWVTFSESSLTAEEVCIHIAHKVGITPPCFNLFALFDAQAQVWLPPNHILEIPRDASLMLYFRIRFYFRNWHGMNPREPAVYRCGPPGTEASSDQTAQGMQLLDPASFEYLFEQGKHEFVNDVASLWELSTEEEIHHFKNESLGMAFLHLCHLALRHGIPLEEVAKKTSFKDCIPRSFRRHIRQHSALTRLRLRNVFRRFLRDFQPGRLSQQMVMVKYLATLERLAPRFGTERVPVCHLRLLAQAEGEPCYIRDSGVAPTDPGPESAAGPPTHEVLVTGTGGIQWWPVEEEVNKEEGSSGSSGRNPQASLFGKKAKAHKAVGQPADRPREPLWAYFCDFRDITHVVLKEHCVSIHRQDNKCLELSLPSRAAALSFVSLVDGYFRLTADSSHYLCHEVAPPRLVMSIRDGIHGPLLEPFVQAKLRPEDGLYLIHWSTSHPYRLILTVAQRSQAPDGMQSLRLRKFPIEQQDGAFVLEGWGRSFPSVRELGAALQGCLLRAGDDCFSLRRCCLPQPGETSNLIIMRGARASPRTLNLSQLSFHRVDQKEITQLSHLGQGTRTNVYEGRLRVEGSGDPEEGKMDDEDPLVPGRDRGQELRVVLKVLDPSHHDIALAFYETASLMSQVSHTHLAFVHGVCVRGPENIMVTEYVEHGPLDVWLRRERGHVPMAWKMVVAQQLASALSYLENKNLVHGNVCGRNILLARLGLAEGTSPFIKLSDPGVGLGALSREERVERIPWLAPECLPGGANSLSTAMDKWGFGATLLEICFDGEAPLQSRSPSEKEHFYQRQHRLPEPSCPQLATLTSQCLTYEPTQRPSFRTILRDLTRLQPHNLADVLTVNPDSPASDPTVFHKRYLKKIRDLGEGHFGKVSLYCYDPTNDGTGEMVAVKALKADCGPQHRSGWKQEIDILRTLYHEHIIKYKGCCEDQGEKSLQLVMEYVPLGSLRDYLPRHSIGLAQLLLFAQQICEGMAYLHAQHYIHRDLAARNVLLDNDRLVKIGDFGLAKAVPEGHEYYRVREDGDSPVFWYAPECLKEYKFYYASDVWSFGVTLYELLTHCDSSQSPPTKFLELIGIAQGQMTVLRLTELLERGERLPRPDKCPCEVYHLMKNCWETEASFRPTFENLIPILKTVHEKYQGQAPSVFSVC
Method in brief: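 T-cells carrying a stably integrated STAT-dependent luciferase reporter were stimulated with IFNα or IL-23 to measure TYK2/JAK1-dependent signalling. Dose–response curves gave IC50.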

[3] = target: Non-receptor tyrosine-protein kinase TYK2 (Mus musculus, UniProt Q9R117); assay: Inhibition of TYK2 in mouse whole blood assessed as decrease in IFNalpha-induced STAT1 phosphorylation preincubated for 1 hr followed by stimulation with IFN-alpha for 15 mins by fluorescence analysis; format: tissue-based
Non-receptor tyrosine-protein kinase TYK2 (Mus musculus, UniProt Q9R117), sequence (Q9R117 whole entry): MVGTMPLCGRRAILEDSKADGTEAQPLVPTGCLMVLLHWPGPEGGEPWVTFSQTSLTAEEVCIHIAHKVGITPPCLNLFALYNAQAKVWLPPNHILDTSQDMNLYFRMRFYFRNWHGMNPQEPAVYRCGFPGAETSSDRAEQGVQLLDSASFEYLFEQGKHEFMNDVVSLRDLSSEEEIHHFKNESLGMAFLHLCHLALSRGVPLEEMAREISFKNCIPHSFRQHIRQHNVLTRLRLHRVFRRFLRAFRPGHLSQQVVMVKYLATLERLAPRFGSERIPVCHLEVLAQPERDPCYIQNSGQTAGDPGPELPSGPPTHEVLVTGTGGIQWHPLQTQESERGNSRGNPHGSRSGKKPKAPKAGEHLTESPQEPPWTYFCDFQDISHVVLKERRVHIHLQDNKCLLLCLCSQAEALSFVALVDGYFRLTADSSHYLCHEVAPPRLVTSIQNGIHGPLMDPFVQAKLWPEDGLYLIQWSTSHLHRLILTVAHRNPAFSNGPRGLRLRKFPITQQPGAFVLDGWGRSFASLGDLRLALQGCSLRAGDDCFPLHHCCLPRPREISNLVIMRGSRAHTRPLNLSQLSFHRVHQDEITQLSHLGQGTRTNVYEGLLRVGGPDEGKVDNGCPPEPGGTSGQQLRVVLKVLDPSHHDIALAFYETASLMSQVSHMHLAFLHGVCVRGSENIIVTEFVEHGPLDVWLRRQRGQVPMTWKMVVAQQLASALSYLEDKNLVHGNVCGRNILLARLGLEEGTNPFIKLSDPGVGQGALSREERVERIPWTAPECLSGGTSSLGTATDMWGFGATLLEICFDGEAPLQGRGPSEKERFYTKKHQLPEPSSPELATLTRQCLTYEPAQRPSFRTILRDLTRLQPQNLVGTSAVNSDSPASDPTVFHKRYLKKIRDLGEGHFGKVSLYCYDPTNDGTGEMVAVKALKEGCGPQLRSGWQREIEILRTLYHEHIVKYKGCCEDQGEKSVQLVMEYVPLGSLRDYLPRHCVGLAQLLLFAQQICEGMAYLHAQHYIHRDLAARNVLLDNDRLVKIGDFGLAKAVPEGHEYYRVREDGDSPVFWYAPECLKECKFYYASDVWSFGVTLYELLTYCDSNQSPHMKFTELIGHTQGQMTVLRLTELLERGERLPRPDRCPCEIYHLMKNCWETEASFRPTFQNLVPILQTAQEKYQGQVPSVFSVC
Method in brief: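 Mouse whole blood stimulated with IFNα; STAT1 phosphorylation was measured by cellular staining and flow cytometry. Read as IC50.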

[4] = Metabolic stability in mouse liver microsomes assessed as compound remaining incubated for 10 mins; format: ADME, Microsome; conditions: read-out: Stability
Method in brief: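 Mouse liver microsomal stability, reported as percent of parent remaining after a 10 min incubation. Values are means of at least three experiments unless otherwise noted.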

[5] = system: Mus musculus; assay: Protection against IL23-induced acanthosis C57BL/6 mouse assessed as inhibition of inflammatory cellular infiltration at 30 mg/kg, po via gavage bid for 9 days with first dose given prior to first IL23 challenge and twice a day thereafter by H and E staining based analysis; format: functional, organism-based; conditions: tested as the 2H-labelled form
Method in brief: (§1)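 IL-23 was injected intradermally into mouse ears repeatedly to drive acanthosis. Test agent was given orally twice daily for 9 days at 7.5, 15 or 30 mg/kg in EtOH:TPGS:PEG300 (5:5:90), with an anti-IL-23 adnectin as positive control. Epidermal hyperplasia and cellular infiltration were scored histologically. Eight mice per group; means ± SEM; one-way ANOVA.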

[6] = system: Mus musculus; assay: Protection against IL23-induced acanthosis in C57BL/6 mouse assessed as reduction in ear swelling compound dosed orally via gavage bid for 9 days with first dose given prior to first IL23 challenge and twice a day thereafter by caliper method; format: functional, organism-based; conditions: tested as the 2H-labelled form
[7] = system: Mus musculus; assay: Protection against IL23-induced acanthosis C57BL/6 mouse assessed as inhibition in epidermal hyperplasia at 30 mg/kg, po via gavage bid for 9 days with first dose given prior to first IL23 challenge and twice a day thereafter by H and E staining based analysis; format: functional, organism-based; conditions: tested as the 2H-labelled form
Method in brief: (§2)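 IL-23 was injected intradermally and repeatedly into mouse ears. Compound was dosed orally twice daily for 9 days in EtOH:TPGS:PEG300 (5:5:90), at 7.5, 15 or 30 mg/kg. Histological scoring covered epidermal hyperplasia and inflammatory infiltration. Eight mice per group; means ± SEM; one-way ANOVA.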

[8] = system: Mus musculus; assay: Protection against IL23-induced acanthosis C57BL/6 mouse assessed as reduction in ear swelling at 15 mg/kg, po via gavage bid for 9 days with first dose given prior to first IL23 challenge and twice a day thereafter by caliper method; format: functional, organism-based; conditions: tested as the 2H-labelled form
[9] = system: Mus musculus; assay: Protection against IL23-induced acanthosis C57BL/6 mouse assessed as inhibition in IL-17A mRNA expression in ear skin compound dosed orally via gavage bid for 9 days with first dose given prior to first IL23 challenge and twice a day thereafter by qRT-PCR analysis; format: functional, organism-based; conditions: tested as the 2H-labelled form
Method in brief: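 Mice given repeated intradermal IL-23 injections into the ears to induce acanthosis. Oral dosing twice daily for 9 days at 7.5, 15 or 30 mg/kg in 5:5:90 EtOH:TPGS:PEG300 vehicle; anti-IL-23 adnectin served as positive control. Skin biopsies analysed by quantitative PCR for IL-17A expression. Eight mice per group; means ± SEM; one-way ANOVA.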

[10] = system: Mus musculus; assay: Protection against IL23-induced acanthosis C57BL/6 mouse assessed as inhibition in IL-12 mRNA expression in ear skin compound dosed orally via gavage bid for 9 days with first dose given prior to first IL23 challenge and twice a day thereafter by qRT-PCR analysis; format: functional, organism-based; conditions: tested as the 2H-labelled form
Method in brief: (§3)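 IL-23 was injected intradermally and repeatedly into mouse ears to induce psoriasis-like acanthosis. Compound was given orally twice daily for 9 days in EtOH:TPGS:PEG300 (5:5:90), at 7.5, 15 and 30 mg/kg. Skin biopsies were analysed for cytokine transcripts (IL-17A, IL-21, IL-12/IL-23 subunits) by quantitative PCR. Eight mice per group.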

[11] = system: Mus musculus; assay: Protection against IL23-induced acanthosis C57BL/6 mouse assessed as reduction in ear swelling at 30 mg/kg, po via gavage bid for 9 days with first dose given prior to first IL23 challenge and twice a day thereafter by caliper method; format: functional, organism-based; conditions: tested as the 2H-labelled form
[12] = system: Mus musculus; assay: Protection against IL23-induced acanthosis C57BL/6 mouse assessed as inhibition in IL-21 mRNA expression in ear skin compound dosed orally via gavage bid for 9 days with first dose given prior to first IL23 challenge and twice a day thereafter by qRT-PCR analysis; format: functional, organism-based; conditions: tested as the 2H-labelled form; method in brief: as §3
[13] = system: Mus musculus; assay: Protection against IL23-induced acanthosis C57BL/6 mouse assessed as inhibition of inflammatory cellular infiltration compound dosed orally via gavage bid for 9 days with first dose given prior to first IL23 challenge and twice a day thereafter by H and E staining based analysis; format: functional, organism-based; conditions: tested as the 2H-labelled form; method in brief: as §1
[14] = system: Mus musculus; assay: Protection against IL23-induced acanthosis C57BL/6 mouse assessed as inhibition in IL-23 mRNA expression in ear skin compound dosed orally via gavage bid for 9 days with first dose given prior to first IL23 challenge and twice a day thereafter by qRT-PCR analysis; format: functional, organism-based; conditions: tested as the 2H-labelled form; method in brief: as §3
[15] = system: Mus musculus; assay: Protection against IL23-induced acanthosis C57BL/6 mouse assessed as inhibition in epidermal hyperplasia compound dosed orally via gavage bid for 9 days with first dose given prior to first IL23 challenge and twice a day thereafter by H and E staining based analysis; format: functional, organism-based; conditions: tested as the 2H-labelled form; method in brief: as §2
[16] = Permeability coefficient, Kp across basolateral to apical side in human Caco2 cells; format: ADME, cell-based; conditions: Caco-2, read-out: permeability
Method in brief: (§4)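 Caco-2 monolayer permeability measured in both directions, apical-to-basal and basal-to-apical, reported as Pc in nm/s. An efflux ratio was calculated from the two directions.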

[17] = Permeability coefficient, Kp across apical to basolateral side in human Caco2 cells; format: ADME, cell-based; conditions: Caco-2, read-out: permeability; method in brief: as §4
[18] = organism: Homo sapiens; assay: Selectivity ratio of IC50 for JAK1/JAK3 in human PBMC assessed as decrease in IL2-induced STAT5 phosphorylation in CD3+ T cells to IC50 for TYK2 JH2 domain in human PBMC assessed as decrease in IFNalpha-induced STAT5 phosphorylation; format: cell-based; conditions: tested as the 2H-labelled form
Method in brief: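 Human PBMC were stimulated with IL-2 (JAK1/JAK3) or IFNα (TYK2), and STAT5 phosphorylation in CD3⁺ T-cells was the end point. The ratio is IL-2 IC50 over IFNα IC50, with means from at least three separate experiments.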

[19] = organism: Homo sapiens; assay: Selectivity ratio of IC50 for JAK2 in GM-CSF-stimulated human TF-1 cells to IC50 for TYK2 JH2 domain in human PBMC assessed as decrease in IFNalpha-induced STAT5 phosphorylation; conditions: tested as the 2H-labelled form
[20] = organism: Homo sapiens; assay: Selectivity ratio of IC50 for c-kit (unknown origin) to IC50 for His-tagged recombinant human TYK2 pseudokinase JH2 domain (575-869 residues) incubated for 1 hr by HTRF assay; conditions: tested as the 2H-labelled form
[21] = Metabolic stability in mouse liver microsomes assessed as half life; format: ADME, Microsome
Method in brief: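 Liver microsomes from human, rat, mouse, dog, cynomolgus monkey and rabbit were incubated with compound. Stability is reported as half-life (T1/2, min). Values are means of at least three separate experiments.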

[22] = target: Voltage-gated inwardly rectifying potassium channel KCNH2 (Homo sapiens, UniProt Q12809); assay: Inhibition of human ERG by in vitro ion channel flux assay
Voltage-gated inwardly rectifying potassium channel KCNH2, sequence (Q12809 whole entry): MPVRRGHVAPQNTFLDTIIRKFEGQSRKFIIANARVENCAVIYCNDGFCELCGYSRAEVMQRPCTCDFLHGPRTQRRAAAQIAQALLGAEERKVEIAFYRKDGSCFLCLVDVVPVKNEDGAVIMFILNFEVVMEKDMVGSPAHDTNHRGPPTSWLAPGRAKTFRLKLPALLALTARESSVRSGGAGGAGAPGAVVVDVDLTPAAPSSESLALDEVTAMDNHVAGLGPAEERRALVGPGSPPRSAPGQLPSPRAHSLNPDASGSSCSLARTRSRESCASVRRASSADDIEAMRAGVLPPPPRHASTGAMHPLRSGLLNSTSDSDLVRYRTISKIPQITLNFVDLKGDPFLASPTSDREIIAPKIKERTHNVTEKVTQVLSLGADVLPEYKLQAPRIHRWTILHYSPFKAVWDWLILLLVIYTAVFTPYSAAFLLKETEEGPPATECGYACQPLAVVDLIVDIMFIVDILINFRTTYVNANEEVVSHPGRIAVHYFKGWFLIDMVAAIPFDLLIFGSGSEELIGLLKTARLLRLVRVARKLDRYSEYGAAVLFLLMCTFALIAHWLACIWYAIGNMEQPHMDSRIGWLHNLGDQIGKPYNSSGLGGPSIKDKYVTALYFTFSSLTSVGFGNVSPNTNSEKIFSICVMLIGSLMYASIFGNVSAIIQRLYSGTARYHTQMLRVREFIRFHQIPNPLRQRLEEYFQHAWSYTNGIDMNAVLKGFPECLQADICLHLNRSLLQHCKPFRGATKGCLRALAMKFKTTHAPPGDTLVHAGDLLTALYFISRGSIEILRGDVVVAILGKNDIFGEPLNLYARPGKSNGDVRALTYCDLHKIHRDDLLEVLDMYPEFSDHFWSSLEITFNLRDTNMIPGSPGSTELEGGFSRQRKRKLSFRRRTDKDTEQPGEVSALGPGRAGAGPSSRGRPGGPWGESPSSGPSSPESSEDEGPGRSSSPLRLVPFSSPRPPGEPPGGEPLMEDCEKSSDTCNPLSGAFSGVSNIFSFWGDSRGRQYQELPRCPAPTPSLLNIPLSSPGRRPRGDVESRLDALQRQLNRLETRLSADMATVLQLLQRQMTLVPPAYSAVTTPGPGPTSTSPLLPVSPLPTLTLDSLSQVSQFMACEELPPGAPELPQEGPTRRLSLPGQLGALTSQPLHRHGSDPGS

Non-receptor tyrosine-protein kinase TYK2 (Homo sapiens, UniProt P29597), sequence (P29597 whole entry): as the sequence (P29597 whole entry) above

Structure (SMILES)	IC50 [1]	IC50 [2]	IC50 [3]	remaining at 10 min [4]	other results
CNC(=O)c1cnc(Nc2cc(C)c(F)cn2)cc1Nc1cccc(-c2nnco2)c1OC	170 nM	15 nM	522 nM	46%	
[2H]C([2H])([2H])NC(=O)c1nnc(NC(=O)C2CC2)cc1Nc1cccc(-c2ncn(C)n2)c1	> 10000 nM				
CNC(=O)c1nnc(NC(=O)C2CC2)cc1Nc1cccc(-c2ncn(C)n2)c1OC					Activity [5]: Active; Activity [6]: Dose-dependent effect; Activity [7]: Active; Activity [8]: Active; Activity [9]: Dose-dependent effect; Activity [10]: Dose-dependent effect; Activity [11]: Active; Activity [12]: Dose-dependent effect; Activity [13]: Dose-dependent effect; Activity [14]: Dose-dependent effect; Activity [15]: Dose-dependent effect
CNC(=O)c1cnc(Nc2cc(C)c(F)cn2)cc1Nc1cccc(C(N)=O)c1OC	62 nM	30 nM			Papp B→A [16]: 26 ×10⁻⁶ cm/s; Papp A→B [17]: < 1.5 ×10⁻⁶ cm/s
CNC(=O)c1cnc(Nc2ccc(F)cn2)cc1Nc1cccc(C(=O)O)c1OC	> 10000 nM	> 10000 nM			Papp A→B [17]: < 1.5 ×10⁻⁶ cm/s
CNC(=O)c1cnc(Nc2cc(C)c(F)cn2)cc1Nc1cccc(C(=O)NCC2CC2)c1OC	870 nM	64 nM			
CCNC(=O)c1cccc(Nc2cc(Nc3cc(C)c(F)cn3)ncc2C(=O)NC)c1OC	280 nM	28 nM			
CNC(=O)c1cnc(Nc2ccc(F)cn2)cc1Nc1ccc(C(N)=O)cc1OC	390 nM	930 nM			
CNC(=O)c1cnc(Nc2cc(C)c(F)cn2)cc1Nc1cccc(-c2ccnn2C)c1OC	300 nM	70 nM		15%	
CNC(=O)c1cnc(Nc2cc(C)c(F)cn2)cc1Nc1cccc(C(=O)N(C)C)c1OC	750 nM	130 nM			
CNC(=O)c1cnc(Nc2cc(C)c(F)cn2)cc1Nc1cccc(C(=O)NC)c1OC	140 nM	47 nM			
CNC(=O)c1cccc(Nc2cc(Nc3ccc(F)cn3)ncc2C(=O)NC)c1	> 10000 nM	7500 nM			
CNC(=O)c1nnc(Nc2ccccn2)cc1Nc1ccccc1S(C)(=O)=O					Ratio IC50 [18]: 210; Ratio IC50 [19]: 270; Ratio IC50 [20]: 690
[2H]C([2H])([2H])NC(=O)c1cnc(NC(=O)C2CC2)cc1Nc1cccc(-c2ncn(C)n2)c1OC	13 nM	8 nM	100 nM	89%	half-life [21]: > 2 h; Papp A→B [17]: < 1.5 ×10⁻⁶ cm/s
CNC(=O)c1cnc(Nc2cc(C)nc(C)n2)cc1Nc1cccc(-c2ncn(C)n2)c1OC	19 nM	12 nM	730 nM	73%	Papp A→B [17]: < 1.5 ×10⁻⁶ cm/s
CNC(=O)c1cnc(Nc2cc(C)c(F)cn2)cc1Nc1cccc(-c2nncn2C)c1OC	150 nM	16 nM		29%	

Structure (SMILES)	IC50 [1]	IC50 [2]	IC50 [3]	remaining at 10 min [4]	other results
CNC(=O)c1cnc(Nc2cc(C)c(F)cn2)cc1Nc1cccc(-c2ncn(C)n2)c1OC	12 nM	4 nM	130 nM	80%	
CNC(=O)c1cnc(Nc2ccc(F)cn2)cc1Nc1cccc(C#N)c1OC	570 nM	34 nM			
CNC(=O)c1ccc(Nc2cc(Nc3ccc(F)cn3)ncc2C(=O)NC)c(OC)c1	520 nM	490 nM			Papp A→B [17]: < 1.5 ×10⁻⁶ cm/s
CNC(=O)c1cnc(Nc2cc(C)c(F)cn2)cc1Nc1cccc(C(=O)NCCO)c1OC	270 nM	220 nM			
CNC(=O)c1cnc(Nc2cc(C)c(F)cn2)cc1Nc1cccc(C(=O)NCCN2CCOCC2)c1OC	160 nM	51 nM			
CNC(=O)c1cnc(Nc2ccc(C#N)cn2)cc1Nc1cccc(-c2ncn(C)n2)c1OC	15 nM	6 nM	260 nM	85%	Papp A→B [17]: 1.8 ×10⁻⁶ cm/s
CNC(=O)c1cnc(NC(=O)C2CC2)cc1Nc1cccc(-c2ncn(C)n2)c1OC	16 nM	14 nM	330 nM	93%	Papp A→B [17]: 2.3 ×10⁻⁶ cm/s
CNC(=O)c1cnc(Nc2cc(C)c(F)cn2)cc1Nc1cccc(C(=O)NCc2ccccn2)c1OC	180 nM	22 nM			
CNC(=O)c1cnc(Nc2cc(C)c(F)cn2)cc1Nc1cccc(-c2ncnn2C)c1OC	87 nM	15 nM	380 nM	9%	
CNC(=O)c1cnc(Nc2cc(C)c(F)cn2)cc1Nc1cccc(-c2n[nH]c(C)n2)c1OC	40 nM	7 nM	320 nM	63%	
CNC(=O)c1cnc(Nc2ccc(F)cn2)cc1Nc1cccc(C(N)=O)c1OC	120 nM	63 nM			
CNC(=O)c1cnc(Nc2cc(C)c(F)cn2)cc1Nc1cccc(-c2nnc(C)o2)c1OC	100 nM	12 nM	570 nM	70%	
CNC(=O)c1cnc(Nc2ccc(F)cn2)cc1Nc1cccc(C(=O)NC)c1OC	230 nM	78 nM			Papp A→B [17]: 5 ×10⁻⁶ cm/s
CNC(=O)c1cnc(Nc2ccc(C(F)(F)F)cn2)cc1Nc1cccc(-c2ncn(C)n2)c1OC	69 nM	12 nM	700 nM	78%	IC50 [22]: 16000 nM; Papp A→B [17]: 1.6 ×10⁻⁶ cm/s
CNC(=O)c1cnc(Nc2cc(C)c(F)cn2)cc1Nc1cccc(-c2ccn(C)n2)c1OC	79 nM	9 nM	430 nM	66%	
CNC(=O)c1cnc(Nc2cc(C)c(F)cn2)cc1Nc1cccc(-c2nc[nH]n2)c1OC	23 nM	8 nM	310 nM	51%	

— ChEMBL document CHEMBL4376812 (J Med Chem, 2019)
